Screening data deposited in PubChem BioAssay by The Scripps Research Institute Molecular Screening Center.
TRPN1 ag: agonists of zebrafish TRPN1 channel; HEK293 zebrafish TRPN1-YFP, Fluo-8 calcium fluorescence; 100% = response to 87 µM carbachol; activation, % at 3 µM; hit rate 0.18% among 220,000; AID 1424;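 active = activation above its plate's cutoff, the mean activation of test wells on that plate plus 3 SD, cut at about 19% in these data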;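 note: 0% = DMSO alone and 100% = 87 µM carbachol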
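Material: zebrafish TRPN1-YFP in HEK293 cells. Doses: one dose of 3 µM, 0.3% DMSO. Incubation: dye 1 h 37 °C plus 30 min RT. Measured by: intracellular calcium fluorescence with Fluo-8.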
OX1R antag-1: human HCRTR1 antagonism | CHO/OX1R cells, Fluo-8 calcium fluorescence, orexin A | AID 434989 | inhibition, % at 5 µM | hit rate 0.43% among 330,000 | O43613;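 active = inhibition above its plate's threshold, mean inhibition of all tested compounds on the plate plus 3 SD, cut at about 37% in these data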;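 note: 0% = orexin A challenge wells and 100% = SB-334867-A antagonist wells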
TRPML3 agonist: human mucolipin-3 channel agonism; Q8TDD5; AID 1448; hit rate 0.29% among 220,000; HEK293 TRPML3-YFP, Fluo-8 calcium fluorescence; 100% = the carbachol control signal; activation, % at 3 µM;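 active = activation above its plate's cutoff, the mean activation of the plate's test wells plus 3 SD, cut at about 12% in these data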;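 note: 0% = DMSO only wells and 100% = carbachol wells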
Target sequence (Q8TDD5 whole entry, looked up): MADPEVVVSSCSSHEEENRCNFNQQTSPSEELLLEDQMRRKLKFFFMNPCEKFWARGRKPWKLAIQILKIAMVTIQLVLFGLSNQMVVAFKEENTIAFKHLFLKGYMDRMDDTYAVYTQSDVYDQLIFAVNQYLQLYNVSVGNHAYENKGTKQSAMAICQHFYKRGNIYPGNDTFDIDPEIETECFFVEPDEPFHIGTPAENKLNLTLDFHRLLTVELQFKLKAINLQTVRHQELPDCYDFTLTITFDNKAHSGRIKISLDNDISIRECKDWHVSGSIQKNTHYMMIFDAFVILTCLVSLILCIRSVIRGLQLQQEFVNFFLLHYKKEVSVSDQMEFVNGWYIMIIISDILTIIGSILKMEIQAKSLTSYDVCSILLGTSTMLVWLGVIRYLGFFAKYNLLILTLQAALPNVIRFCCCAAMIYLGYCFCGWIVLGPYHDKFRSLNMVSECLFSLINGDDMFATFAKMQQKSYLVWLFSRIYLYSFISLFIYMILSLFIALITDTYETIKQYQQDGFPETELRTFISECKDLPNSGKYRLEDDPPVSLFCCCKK
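system = HEK293 cells stably carrying human TRPML3-YFP | doses = one concentration, 3 µM nominal, 0.3% DMSO | timing = dye loading 1 h 37 °C then 30 min ambient, 125 s read | detection = Fluo-8 calcium dye fluorescence, ex 470-495, em 515-575 nm | benchmarks = high control carbachol 87 µM, low control DMSO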
CHO parental Ca: signal in parental CHO cells, OX1R antagonist counter-screen. parental CHO-K1, ATP-induced calcium, Fluo-8 fluorescence. inhibition, % at 5.6 µM. hit rate 0.63% among 330,000. AID 463079;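 active = inhibition above that plate's mean sample inhibition plus 3 SD, cut at about 26% in these data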;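 note: 0% = ATP-challenged DMSO wells and 100% = DMSO wells without ATP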
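Assay system: untransfected parental CHO cell line. Also added: ATP agonist challenge. Dosing: one dose, 5.6 µM nominal. Measured by: Fluo-8 fluorescence. Read-out: % inhibition. Benchmarks: ATP wells versus no-ATP DMSO wells. Repeats: no replicates.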
OX1R antag-2: OX1R (human) antagonism; hit rate 1.8% among 330,000; O43613; OX1R-expressing cells, FRET antagonist read-out; inhibition, % at 6.6 µM; AID 485270; in the data active = inhibition mostly above about 38%, no sharp cut-off; inactive = mostly below about 40%;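 note: 0% = agonist challenge alone and 100% = reference antagonist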
* = called active by the depositor; . = no result given. Most compounds without a hit are left out; they make up all but 2.5% or so of the library.

SMILES	TRPN1 ag	OX1R antag-1	TRPML3 agonist	CHO parental Ca	OX1R antag-2
COc1cc2ccccc2cc1C(=O)Nc1ccc(Cc2ccncc2)cc1	0	45*	0	38*	21
O=C(Nc1cccc(-c2nc3cccnc3s2)c1)c1ccco1	2	6	2	-15	64*
O=C(O)c1ccc(N2CCN(C(c3ccccc3)c3ccccc3)CC2)c([N+](=O)[O-])c1	.	-6	.	4	-4
COc1ccc(-c2cn3cc(C)ccc3n2)cc1Br	0	-13	0	-21	45
O=C(Nc1ccc(N2CCOCC2)cc1)Nc1ccc(Cl)c(Cl)c1	2	45*	3	51*	19
C#CCn1c(=NC(=O)c2cccs2)sc2cccc(OC)c21	-2	-41	0	12	66*
CCOC(=O)/C=c1\s/c(=C(\C#N)C(N)=O)n(-c2ccccc2)c1=O	1	-12	1	-9	57*
COCCNC(=O)C(c1ccc(F)cc1)N(Cc1ccco1)C(=O)CCC(=O)Nc1nccs1 (centres undefined)	0	26	0	-13	60*
CC(C)OCC(O)CN1CCN(CCN2C(=O)c3cccc4cccc(c34)C2=O)CC1 (centres undefined)	.	-30	.	-8	41*
Cn1c(Cn2c(=O)sc3ccccc32)nnc1SCc1ccccc1F	0	-15	-1	43*	13
COC(=O)c1ccc(CSc2nc3c(cnn3-c3ccccc3)c(=O)[nH]2)o1	0	11	0	-16	55*
CCN1/C(=C/C(C)=C/c2sc3ccccc3[n+]2CC)Sc2ccccc21	4	95*	3	87*	63*
CCSc1nsc(NC(=O)Nc2ccc(F)cc2F)n1	.	15	.	74*	43*
Cc1cccc(OCCCC(=O)NNC(=O)c2ccccn2)c1	.	0	.	-14	6
CC1(c2ccccc2)NC(=O)N(CC(=O)Nc2ccc(S(=O)(=O)Nc3ncccn3)cc2)C1=O (centres undefined)	.	-8	.	0	6
Cc1nc2ccc3[nH]snc3c2n1	1	5	1	4	52*
CC1(C)NC(=O)N(CC(=O)OCC(=O)c2ccc(Br)s2)C1=O	.	-7	.	-13	8
C[C@H](CO)N1C[C@H](C)[C@@H](CN(C)C(=O)Nc2ccc3c(c2)OCO3)Oc2ccc(NC(=O)CCC(F)(F)F)cc2C1=O	.	6	.	1	-1
O=C(Nc1ccccc1-c1nc2ccccc2o1)c1ccc2c(c1)OCCO2	1	.	0	.	.
N#Cc1ccc(NC(=O)Nc2ccc(Cl)cc2)cc1	22*	68*	15*	75*	100*
Cc1ccc(C(=O)Nc2ccccc2C(=O)O)cc1NC(=O)COc1c(C)cccc1C	3	-21	1	-8	41*
CCN1C(=O)c2cccc3c(S(=O)(=O)N(C(C)=O)c4ccc(OC(C)=O)cc4)ccc1c23	.	-13	.	-12	10
Cc1ccc(Nc2nc(N)nc(CSc3nc4ccccc4s3)n2)cc1	-1	-21	0	-38	27
Cc1cccc(NC(=O)C2(c3ccc([N+](=O)[O-])cc3)CCCC2)c1	8	41	2	36*	27
O=C(C[n+]1ccccc1)N/N=C/c1cc(Br)cc(Br)c1O	.	-4	.	4	29*
SMILES	TRPN1 ag	OX1R antag-1	TRPML3 agonist	CHO parental Ca	OX1R antag-2
S=c1[nH]nc(-c2ccncc2)n1/N=C/C(Cl)=C\c1ccccc1	1	-28	1	-19	42*
CC(=O)Nc1ccc(S(=O)(=O)N2CCSC2c2ccccc2)cc1 (centres undefined)	3	-13	2	11	20
O=C(COC(=O)c1cc2ccccc2oc1=O)Nc1ccc(F)cc1F	0	-21	1	-4	9
Cc1nc2nc(C)c(CCC(=O)NC(C)c3ccc4c(c3)OCCO4)c(C)n2n1 (centres undefined)	0	-6	0	9	12
Cc1ccc(CNS(=O)(=O)c2cn(C)c(=O)n(C)c2=O)cc1	.	-12	.	-8	9
COc1ccc(OCCCC(=O)Nc2cc(S(=O)(=O)N3CCCCC3)ccc2C)cc1	.	4	.	-11	9
CC(Oc1ccccc1)C(=O)N1CCN=C1SCc1cccc(F)c1 (centres undefined)	1	-17	1	-12	9
O=C(NCC1CCCN1S(=O)(=O)c1cccs1)c1cccc(Cl)c1 (centres undefined)	.	-12	.	-23	53*
COc1ccc(CN(C2CCCCC2C)S(=O)(=O)c2ccc(S(=O)(=O)N(C)C)cc2)cc1OC (centres undefined)	39*	-17	145*	-13	6
O=C(NNc1c2ccccc2nc2ccccc12)C(O)c1ccccc1 (centres undefined)	0	-10	0	-21	71*
O=C(Nc1cc2c(cc1[N+](=O)[O-])OCCO2)c1cccnc1	.	-6	.	-14	50*
O=C(N1CCCCC1)N1CCN(S(=O)(=O)c2cccc([N+](=O)[O-])c2)CC1	.	-10	.	-9	16
COC(=O)/C=C/c1c(C)nc(NCc2ccccc2)nc1Cl	.	-15	.	-18	0
Cc1cc(C)c2c(=O)n(CC(=O)NCCCN3CCN(c4ccccc4F)CC3)sc2n1	2	39	0	45*	2
COC(=O)c1ccccc1NC(=O)CCCn1nc([N+](=O)[O-])c(Br)c1C	-1	4	-1	-17	75*
Cc1ccc(C)c(OCCC(=O)NCCc2ccc(S(N)(=O)=O)cc2)c1	.	-10	.	-7	10
CCOC(=O)c1cnc2sc3c(n2c1=O)CCCC3	1	35	0	43*	58
C[C@H](NC(=O)c1ccco1)C(=O)Nc1cccc([N+](=O)[O-])c1	1	-19	0	-7	15
COc1ccc(C(=O)CN2C(=O)NC3(CCCc4ccccc43)C2=O)c(OC)c1 (centres undefined)	.	-46	.	-22	38
Cn1ccsc1=NC(=O)c1ccc([N+](=O)[O-])o1	.	-2	.	-3	105*
O=C(CSc1nnc(-c2ccccc2)o1)NC1CC1	.	-16	.	-12	9
Cc1cc(C)c2c(=O)n(CC(=O)N3CCC(Cc4ccccc4)CC3)sc2n1	0	.	0	.	.
Cc1ccc(CNC(=O)c2ccc(N3CCCC3=O)cc2)cc1	2	-14	0	-9	4
COC(=O)c1c(NC(=O)C2CCCCC2)sc2c1CC(C)(C)NC2(C)C	.	-28	.	-6	14
CCOC(=O)c1nn(-c2ccc(C)c(C)c2)c(=O)c(C#N)c1C	.	-30	.	-18	44*
O=C(NCCN1C(=O)S/C(=C\c2cccnc2)C1=O)C1CC(=O)N(Cc2ccco2)C1 (centres undefined)	1	-3	1	3	51
